Measured values as given in ChEMBL document CHEMBL1128719, “The synthesis, structure-activity, and structure-side effect relationships of a series of 8-alkoxy- and 5-amino-8-alkoxyquinolone antibacterial agents” (J Med Chem, 1995).
Converted amounts (≈) assume the structure as drawn.

Assays:
[1] = system: Clostridioides difficile; assay: In vitro antibacterial activity was tested for Clostridium diff CD1-1; format: functional
[2] = system: Peptoniphilus asaccharolyticus; assay: In vitro antibacterial activity was tested for Pepto asac PA 3-1; format: functional
Outline: (§1)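 Microtitration (microdilution) MIC determination in μg/mL against a panel of Gram-positive, Gram-negative and anaerobic organisms. Values come from duplicate or triplicate experiments and are stated accurate to ±50%.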

[3] = organism: Mus musculus; assay: (§2) Phototoxic skin reaction in depilated female CD-1 mice; format: toxicity, organism-based; conditions: in vivo
Outline: (§3)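 Female CD-1 mice, depilated, given a single oral or subcutaneous dose. UVA (320–400 nm) exposure for 3 h, starting 1 h post-dose. Initial doses were 30, 100 and 300 mg/kg. PTD50 (dose giving phototoxic skin reaction in 50% of mice) derived by probit method. First day of positive reaction and no-effect dose taken from raw data.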

[4] = system: Cutibacterium acnes; assay: In vitro antibacterial activity was tested for Propion acnes PA5-1; format: functional; outline: as §1
[5] = organism: Mus musculus; assay: Phototoxic skin reaction in depilated female CD-1 mice.; format: functional; outline: as §3
[6] = system: Clostridium perfringens; assay: In vitro antibacterial activity against Clostridium perfringens CP 3-1; format: functional
[7] = system: Bacteroides fragilis; assay: In vitro antibacterial activity against Bacteroides fragilis BFA; format: functional; outline: as §1
[8] = system: V79; assay: Clonogenic cytotoxicity against Chinese hamster V-79 cells; format: functional, cell-based; conditions: Cricetulus griseus
[9] = system: Staphylococcus aureus; assay: In vitro antibacterial activity was tested for Staphylococcus aureus H228; format: functional; outline: as §1
[10] = system: Enterobacter cloacae; assay: In vitro antibacterial activity was tested for Enterobacter cloacae HA2646; format: functional
[11] = system: Klebsiella pneumoniae; assay: In vitro antibacterial activity was tested for Klebsiella pneumoniae MGH-2; format: functional; outline: as §1
[12] = system: Streptococcus pyogenes; assay: In vitro antibacterial activity was tested for Streptococcus pyogenes C203; format: functional; outline: as §1
[13] = system: Streptococcus pneumoniae; assay: In vitro antibacterial activity was tested for Streptococcus pneumoniae SV-1; format: functional; outline: as §1
[14] = system: Escherichia coli; assay: In vitro antibacterial activity was tested for Escherichia coli H560; format: functional; outline: as §1
[15] = system: Escherichia coli; assay: In vitro antibacterial activity was tested for Escherichia coli Vogel; format: functional; outline: as §1
[16] = system: Pseudomonas aeruginosa; assay: In vitro antibacterial activity was tested for Pseudomonas aeruginosa UI-18; format: functional; outline: as §1
[17] = system: Providencia rettgeri; assay: In vitro antibacterial activity was tested for Providencia rettgeri H1771; format: functional; outline: as §1
[18] = system: Enterococcus faecalis; assay: In vitro antibacterial activity was tested for Streptococcus faecalis MGH-2; format: functional; outline: as §1
[19] = system: Staphylococcus aureus; assay: In vitro antibacterial activity was tested for Staphylococcus aureus UC-76; format: functional; outline: as §1
[20] = organism: Mus musculus; assay: as §2; format: functional; outline: as §3

Row | Compound | MIC [1] [mg/L] | MIC [2] [mg/L] | PTD50 [3] [mg] | MIC [4] [mg/L] | No effect dose [5] [mg] | MIC [6] [mg/L] | MIC [7] [mg/L] | IC50 [8] [mg/L] | MIC [9] [mg/L] | MIC [10] [mg/L] | MIC [11] [mg/L] | MIC [12] [mg/L] | MIC [13] [mg/L] | MIC [14] [mg/L] | MIC [15] [mg/L] | MIC [16] [mg/L] | MIC [17] [mg/L] | MIC [18] [mg/L] | MIC [19] [mg/L] | No effect dose [20] [mg]
1 | NC1CCCN(c2c(F)cc3c(=O)c(C(=O)O)cn(C4CC4)c3c2F)C1 (stereo unspecified) | 1.6 (≈ 4.4 µM) | 1.6 (≈ 4.4 µM) | 55 | 0.4 (≈ 1.1 µM) | 30 | 0.2 (≈ 0.55 µM) | 1.6 (≈ 4.4 µM) |  |  |  |  |  |  |  |  |  |  |  |  | 
2 | CC1(CN)CCN(c2c(F)cc3c(=O)c(C(=O)O)cn(C4CC4)c3c2Cl)C1 (stereo unspecified) | 0.2 (≈ 0.508 µM) | 0.2 (≈ 0.508 µM) | < 30 | 0.2 (≈ 0.508 µM) | <30 | 0.05 (≈ 0.127 µM) | 0.05 (≈ 0.127 µM) | 8.6 (≈ 21.8 µM) |  |  |  |  |  |  |  |  |  |  |  | 
3 | COc1c(N2CCC(N)CC2)c(F)c(N)c2c(=O)c(C(=O)O)cn(C3CC3)c12 | 3.1 (≈ 7.94 µM) | 1.6 (≈ 4.1 µM) |  | 3.1 (≈ 7.94 µM) |  | 0.8 (≈ 2.05 µM) | 3.1 (≈ 7.94 µM) | 60 (≈ 154 µM) | 0.05 (≈ 0.128 µM) | 0.1 (≈ 0.256 µM) | 0.2 (≈ 0.512 µM) | 0.025 (≈ 0.064 µM) | 0.013 (≈ 0.0333 µM) | 0.05 (≈ 0.128 µM) | 0.1 (≈ 0.256 µM) | 1.6 (≈ 4.1 µM) | 0.4 (≈ 1.02 µM) | 0.05 (≈ 0.128 µM) | 0.013 (≈ 0.0333 µM) | 
4 | COc1c(N2CCCC(N)C2)c(F)c(N)c2c(=O)c(C(=O)O)cn(C3CC3)c12 (stereo unspecified) | 1.6 (≈ 4.1 µM) | 0.8 (≈ 2.05 µM) | > 100 | 0.4 (≈ 1.02 µM) | 100 | 0.2 (≈ 0.512 µM) | 1.6 (≈ 4.1 µM) | 290 (≈ 743 µM) | 0.025 (≈ 0.064 µM) | 0.1 (≈ 0.256 µM) | 0.2 (≈ 0.512 µM) | 0.013 (≈ 0.0333 µM) | 0.006 (≈ 0.0154 µM) | 0.05 (≈ 0.128 µM) | 0.1 (≈ 0.256 µM) | 1.6 (≈ 4.1 µM) | 0.4 (≈ 1.02 µM) | 0.05 (≈ 0.128 µM) | 0.006 (≈ 0.0154 µM) | 
5 | NC1CCN(c2cc3c(cc2F)c(=O)c(C(=O)O)cn3C2CC2)C1 (stereo unspecified) | 12.5 (≈ 37.7 µM) | 1.6 (≈ 4.83 µM) | > 300 | 1.6 (≈ 4.83 µM) |  | 0.1 (≈ 0.302 µM) | 1.6 (≈ 4.83 µM) |  | 0.025 (≈ 0.0754 µM) | 0.025 (≈ 0.0754 µM) | 0.1 (≈ 0.302 µM) | 0.006 (≈ 0.0181 µM) | 0.1 (≈ 0.302 µM) | 0.05 (≈ 0.151 µM) | 0.025 (≈ 0.0754 µM) | 0.1 (≈ 0.302 µM) | 0.1 (≈ 0.302 µM) | 0.05 (≈ 0.151 µM) | 0.1 (≈ 0.302 µM) | 300
6 | Nc1c(F)c(N2CCC(N)C2)c(F)c2c1c(=O)c(C(=O)O)cn2C1CC1 (stereo unspecified) |  |  | 52 |  |  |  |  |  | 0.013 (≈ 0.0357 µM) | 0.006 (≈ 0.0165 µM) | 0.006 (≈ 0.0165 µM) | 0.025 (≈ 0.0686 µM) | 0.006 (≈ 0.0165 µM) | 0.003 (≈ 0.00823 µM) | 0.006 (≈ 0.0165 µM) | 0.05 (≈ 0.137 µM) | 0.025 (≈ 0.0686 µM) | 0.025 (≈ 0.0686 µM) | 0.006 (≈ 0.0165 µM) | 30
7 | CCOc1c(N2CCCC(CN)C2)c(F)cc2c(=O)c(C(=O)O)cn(C3CC3)c12 (stereo unspecified) | 3.1 (≈ 7.68 µM) | 0.4 (≈ 0.991 µM) |  | 3.1 (≈ 7.68 µM) |  | 0.4 (≈ 0.991 µM) | 3.1 (≈ 7.68 µM) | 63 (≈ 156 µM) | 0.05 (≈ 0.124 µM) | 0.4 (≈ 0.991 µM) | 0.8 (≈ 1.98 µM) | 0.025 (≈ 0.062 µM) | 0.025 (≈ 0.062 µM) | 0.1 (≈ 0.248 µM) | 0.2 (≈ 0.496 µM) | > 3.1 | > 3.1 | 0.05 (≈ 0.124 µM) | 0.013 (≈ 0.0322 µM) | 
8 | COc1c(N2CC(C)NC(C)C2)c(F)c(N)c2c(=O)c(C(=O)O)cn(C3CC3)c12 (stereo unspecified) | 3.1 (≈ 7.66 µM) | 0.8 (≈ 1.98 µM) | > 100 | 1.6 (≈ 3.96 µM) | 100 | 0.4 (≈ 0.989 µM) | 1.6 (≈ 3.96 µM) |  | 0.1 (≈ 0.247 µM) | 0.2 (≈ 0.495 µM) | 0.4 (≈ 0.989 µM) | 0.1 (≈ 0.247 µM) | 0.05 (≈ 0.124 µM) | 0.1 (≈ 0.247 µM) | 0.2 (≈ 0.495 µM) | 3.1 (≈ 7.66 µM) | 0.8 (≈ 1.98 µM) | 0.2 (≈ 0.495 µM) | 0.025 (≈ 0.0618 µM) | 
9 | CCOc1c(N2CCC(C)(CN)C2)c(F)cc2c(=O)c(C(=O)O)cn(C3CC3)c12 (stereo unspecified) | 3.1 (≈ 7.68 µM) | 0.8 (≈ 1.98 µM) | > 100 | 3.1 (≈ 7.68 µM) | 100 | 0.8 (≈ 1.98 µM) | 1.6 (≈ 3.97 µM) | 140 (≈ 347 µM) | 0.05 (≈ 0.124 µM) | 0.2 (≈ 0.496 µM) | 0.4 (≈ 0.991 µM) | 0.1 (≈ 0.248 µM) | 0.1 (≈ 0.248 µM) | 0.2 (≈ 0.496 µM) | 0.2 (≈ 0.496 µM) | 1.6 (≈ 3.97 µM) | 0.8 (≈ 1.98 µM) | 0.1 (≈ 0.248 µM) | 0.013 (≈ 0.0322 µM) | 
10 | CC1(CN)CCN(c2nc3c(cc2F)c(=O)c(C(=O)O)cn3C2CC2)C1 (stereo unspecified) | 25 (≈ 69.4 µM) | 1.6 (≈ 4.44 µM) | > 300 | 1.6 (≈ 4.44 µM) | 300 | 0.2 (≈ 0.555 µM) | 6.3 (≈ 17.5 µM) |  |  |  |  |  |  |  |  |  |  |  |  | 
11 | COc1c(N2CCC(C)(CN)C2)c(F)cc2c(=O)c(C(=O)O)cn(C3CC3)c12 (stereo unspecified) | 0.8 (≈ 2.05 µM) | 0.8 (≈ 2.05 µM) | > 100 | 0.4 (≈ 1.03 µM) | 100 | 0.2 (≈ 0.514 µM) | 0.4 (≈ 1.03 µM) |  | 0.025 (≈ 0.0642 µM) | 0.1 (≈ 0.257 µM) | 0.2 (≈ 0.514 µM) | 0.013 (≈ 0.0334 µM) | 0.013 (≈ 0.0334 µM) | 0.05 (≈ 0.128 µM) | 0.1 (≈ 0.257 µM) | 1.6 (≈ 4.11 µM) | 0.4 (≈ 1.03 µM) | 0.025 (≈ 0.0642 µM) | 0.006 (≈ 0.0154 µM) | 
